Sampled rows, rich in hits. Any-hit rate of the full collection: about 3%.
SR-BI HDL uptake: mouse SR-BI HDL lipid transfer inhibition | Q61009 | ldlA[mSR-BI] CHO cells, DiI-HDL uptake fluorescence, 3 h | inhibition, % at 12.5 µM | 0.96% of 320,000 active | AID 488896;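 active means mean replicate inhibition of at least 70% and a set share of replicates each scoring 70 or more; inconclusive means meets just one of the two criteria; inactive means fails both criteria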;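 further: 0% = median of neutral control wells and 100% = median of positive control wells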
Target sequence (Q61009 whole entry, looked up): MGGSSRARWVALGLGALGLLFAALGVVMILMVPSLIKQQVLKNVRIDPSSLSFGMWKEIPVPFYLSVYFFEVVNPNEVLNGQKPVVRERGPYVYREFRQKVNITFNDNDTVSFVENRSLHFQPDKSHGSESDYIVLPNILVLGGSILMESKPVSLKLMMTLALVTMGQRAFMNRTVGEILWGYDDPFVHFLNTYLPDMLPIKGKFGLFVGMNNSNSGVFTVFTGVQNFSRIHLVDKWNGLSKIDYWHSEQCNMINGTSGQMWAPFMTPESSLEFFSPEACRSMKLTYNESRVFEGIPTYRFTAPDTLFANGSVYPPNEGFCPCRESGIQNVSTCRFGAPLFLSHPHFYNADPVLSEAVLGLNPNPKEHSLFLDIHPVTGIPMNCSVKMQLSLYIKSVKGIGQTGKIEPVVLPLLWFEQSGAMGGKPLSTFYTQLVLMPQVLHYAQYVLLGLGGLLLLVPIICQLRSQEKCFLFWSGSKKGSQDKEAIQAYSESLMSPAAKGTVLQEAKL
Kir21 inh: inhibitors of mouse Kir2.1 inward-rectifier potassium channel; P35561; HEK293-Kir2.1, FluxOR thallium flux fluorescence; active compounds read low; B-score at 10 µM; 0.85% of 310,000 active; AID 1672;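 active means fluorescence ratio B-score at or below minus 3 SD of library scores, with starting-brightness B-score within 2 SD, cut at about -4.2 in these data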;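 further: channel flux triggered by added potassium and thallium sulfate stimulus; B-score of peak minus minimum fluorescence over baseline after thallium stimulus; more negative B-score means stronger Kir2.1 block with less thallium influx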
ANO1 activ: mouse TMEM16A channel activation, primary screen; 0.3% of 340,000 active; B-score at 10 µM; AID 623877; Q8BHY3; HEK293 TMEM16A/YFP-H148Q/I152L, iodide quench fluorescence; active compounds read low;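 active means fluorescence-ratio B-score plate-corrected deviation score at least 3 library SD below zero, with starting fluorescence score within 5 deviations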;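 further: channel opened by trigger with iodide after compound preincubation; score built on the fluorescence ratio of max minus min over baseline; more negative score means more quench and so TMEM16A activation or potentiation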
ANO1 block: mouse TMEM16A channel inhibition, primary screen; normalized B-score (activity score, 25-100; higher = stronger inhibition) at 10 µM; 1.2% of 310,000 active; HEK293 TMEM16A/YFP iodide influx fluorescence, ionomycin; Q8BHY3;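 active means ratio plate-corrected score three or more library SD toward inhibition, starting fluorescence score within five deviations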;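 further: score derived from kinetic fluorescence span divided by baseline fluorescence per well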
FID counter: displaces DNA intercalator in HCV helicase counter-screen; DNA fluorescent intercalator displacement, fluorescence; inhibition, % at 7.9 µM; 0.17% of 290,000 active; in the data active means inhibition above about 37%;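 further: 0% = vehicle and 100% = reference compound; higher means more ethidium bromide displaced from hairpin DNA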
SR-BI uptake up: SR-BI HDL lipid transfer activation | AID 504775 | activation, % at 12.5 µM | CHO ldlA[mSR-BI] cells, DiI-HDL uptake fluorescence, 3 h; 100 = double the neutral-control signal | 0.096% of 320,000 active;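 active means mean replicate activation of at least 60% and every replicate at or above 60%; inconclusive means mean or all-replicate condition met, but not both; inactive means mean below 60% and not all replicates reaching 60%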;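 further: 0% = median plate neutral-control signal and 100% = twice that signal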
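system = CHO ldlA[mSR-BI] cells, LDL receptor-null, SR-BI overexpressing | medium = Ham's F12 with 0.5% BSA, HEPES 25 mM, pH 7.4 | probe or stimulus = DiI-HDL 10 µg/mL | compound dosing = single-point compound dose | incubation = compound exposure 3 h, 37 °C | technique = DiI fluorescence, bottom read | read-out = cell-associated DiI fluorescence as measure of HDL uptake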
* = called active by the depositor; i = inactive; ? = inconclusive; nt = no result given.

SMILES	SR-BI HDL uptake	Kir21 inh	ANO1 activ	ANO1 block	FID counter	SR-BI uptake up
CCOc1cc(NC(=O)C2CC2)c(OCC)cc1NC(=O)c1ccccc1OCC	72.0*	1.11	i	i	-24.8	-72.0
COc1ccc(CNCCC(c2ccccc2)C2CCOC(C)(C)C2)cc1 (configuration not stated)	-28.5	-2.48	i	i	29.4	28.5
CSc1ncc(Cl)c(C(=O)Nc2ccccc2[N+](=O)[O-])n1	21.5	0	i	i	3.0	-21.5
N#CC(C#N)=C1C=CC=CN1/C(=C\c1ccccc1Cl)C(=O)c1ccccc1	43.1	nt	-8.37*	i	-6.0	-43.1
Cc1ccc(S(=O)(=O)N(C)c2ccc(C(=O)NCc3ccccc3F)cc2)cc1	-0.6	0.23	i	i	nt	0.6
c1ccc(OCCCn2ccnc2)cc1	0.3	-0.95	i	i	6.0	-0.3
CCOC(=O)c1sc2nc(CSc3ccccc3)nc(N3CCC(C(N)=O)CC3)c2c1C	19.7	-0.1	-5.75*	i	-19.6	-19.7
Cc1[nH]n(-c2ccccc2)c(=O)c1N=Nc1ccccc1O	119.0*	-1.18	i	nt	9.4	-119.0
N#C/C(=C(/O)CCl)c1nc2c(s1)CCc1ccccc1-2	9.0	0	i	25*	4.2	-9.0
O=C(CCNC(=O)C1CCN(S(=O)(=O)c2ccccc2)CC1)NCc1ccncc1	-35.4	0	-27.8*	i	-4.6	35.4
CC(C)c1ccc(OCc2ccc(C(=O)N3CCN(c4ccccn4)CC3)cc2)cc1	-24.6	-0.82	i	100*	-7.9	24.6
O=C(NN1C(=O)NC2(CCCCC2)C1=O)c1ccc(Cl)s1	15.4	nt	i	nt	nt	-15.4
CCNC(=O)CON=C1c2ccccc2-c2ccccc21	47.6	2.33	i	i	-13.6	-47.6
OC1(c2ccc(F)cc2)CCN(Cc2ccccc2)C1 (configuration not stated)	-4.4	-4.45*	i	i	11.7	4.4
O=C(/C(N=Nc1cccc(C(F)(F)F)c1)=C(/O)c1cccs1)C(F)(F)F	-4.3	-1.72	i	100*	1.4	4.3
COCCNC(=O)C(c1ccc(O)cc1)N(Cc1cccs1)C(=O)CCC(=O)Nc1ccccn1 (configuration not stated)	nt	-0.49	i	i	-27.1	nt
COc1ccc2c(CC(=O)NNC(=O)c3ccc(C)cc3)coc2c1	-15.1	nt	i	nt	nt	15.1
CN(CC(=O)Nc1nc2ccccc2s1)S(=O)(=O)c1ccc(Cl)cc1	12.6	-0.04	i	i	-4.6	-12.6
NS(=O)(=O)c1ccc(NC(=S)NC2CCCCCC2)cc1	3.7	-0.02	i	i	-3.9	-3.7
Oc1ccccc1-c1nc(/C=C/c2ccccc2)nn1-c1ccccc1	54.8	1.13	i	i	-7.2	-54.8
COC(=O)c1ccccc1C(=O)N(c1ccccc1)c1ccccc1	nt	-9.06	i	i	nt	nt
CC1CCN(C(=O)/C(=C/c2ccccc2Cl)c2ccccc2)CC1	14.5	-0.64	i	i	-18.3	-14.5
Brc1ccc(-c2noc(COc3ccc4c(c3)CCC4)n2)o1	0.4	1.14	i	i	-0.7	1.2
CCOCCCNC(=O)c1cc2c(-c3ccc(Cl)cc3)nn(C)c2s1	62.1	-0.02	i	i	-22.9	-62.1
COc1ccc(/C=C2/SC(=S)N(CCCC(=O)Nc3ccccc3C(=O)O)C2=O)cc1	nt	0.05	i	i	21.4	nt
SMILES	SR-BI HDL uptake	Kir21 inh	ANO1 activ	ANO1 block	FID counter	SR-BI uptake up
CC1CCc2c(sc(NC(=O)CSc3nc(N)cc(=O)[nH]3)c2C(N)=O)C1 (configuration not stated)	0.3	nt	i	nt	nt	-0.3
Cc1nn(-c2ccccc2)c(C)c1C(=O)OC(C)C(=O)NC1CCCCC1C (configuration not stated)	-3.2	nt	i	nt	nt	3.2
COc1ccc(C(=O)NN)cc1COc1ccc(Br)cc1	97.4*	-1.86	i	i	-11.8	-97.4
COCCNC(=O)Cn1nc(-c2ccccc2F)ccc1=O	-12.1	0.53	i	nt	-3.6	12.1
O=C(COc1ccccc1C(=O)O)Nc1cccc2ccccc12	-2.5	nt	i	nt	nt	2.5
O=c1c2c([nH]c3ccccc13)CCCCC2	nt	0.01	i	i	-0.5	nt
Cc1ccc(S(=O)(=O)NC(C)(C)CN2CCCCC2)cc1	-25.6	-0.42	i	i	-0.2	25.6
CCCCNS(=O)(=O)c1ccc2nc(SCC(N)=O)[nH]c2c1	1.6	-0.14	i	i	-5.8	-1.6
c1ccc(CCN=C2CCCc3c2[nH]c2ccccc32)cc1	-23.2	-11.8*	i	i	1.7	23.2
Cc1cccc(/C=C/c2onc(C)c2S(=O)(=O)N2CCC(C(=O)NC(C)(C)C)CC2)c1	76.5*	0.58	i	i	-18.8	-76.5
Cc1cc(C)nc(SCC(=O)NNS(=O)(=O)c2ccc(C#N)cc2)n1	-6.4	nt	i	nt	nt	6.4
NNC(=O)c1sc(-c2ccc(Cl)cc2)cc1N	110.1*	0.59	i	i	-3.3	-110.1
COc1ccc(/C=C2\CCC(C3CCCC3)C2=O)c(OC)c1OC (configuration not stated)	24.4	1.26	i	i	-14.5	-24.4
CC(C)(C)OC(=O)NCCCCCc1nnc(SCc2c(F)cccc2Cl)o1	6.1	-0.79	i	100*	-49.5	-6.1
COc1ccc(C(CNC(=O)c2cccc(NS(=O)(=O)c3ccc(Br)cc3)c2)N(C)C)cc1 (configuration not stated)	-10.2	-0.86	i	i	nt	10.2
O=P(CCCCCCCCCP(=O)(c1ccccc1)c1ccccc1)(c1ccccc1)c1ccccc1	-9.5	1.19	i	100*	-61.8	9.5
O=Cc1c(Sc2ccccn2)nc2ccccn2c1=O	77.3*	0.24	i	i	1.1	-77.3
O=C(NCCCc1ccncc1)C1CCC(=O)N(CCc2cccc(F)c2)C1 (configuration not stated)	-3.6	0.37	i	i	-8.0	3.6
Cc1ccccc1C(=O)N1CCC(C(=O)Nc2nc3ccc(F)cc3s2)CC1	-2.2	-0.06	i	25*	nt	2.2
